# Only some compounds are listed: those with a hit (about 3% of all), similar ones and a draw of the others.
# Apaf1 inhib: blocks human Apaf-1 apoptosome activity; reconstituted apoptosome caspase-3 activity, DEVD-Rh110 fluorescence; inhibition, % at 20 µM; hit rate 0.71% among 330,000; active = inhibition of at least 40% at 20 µM;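 note: plate controls were DMSO wells for no effect and DEVD-CHO caspase inhibitor wells for full effect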
#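 Material: cell-free apoptosome with Apaf-1, procaspase-3 and caspase-9; Buffer or medium: Hepes pH 7.5 with detergent and BSA; Reagent: cytochrome c trigger plus (Z-DEVD)2-Rh110 caspase-3 substrate; Times: compound with Apaf-1, dATP, procaspase-3 30 min, then 50 min reaction, room temperature; Technique: Rh110 fluorescence intensity.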
# UBC13 polyUb: blocks human UBC13 polyubiquitin chain formation | P61088 | TR-FRET | inhibition, % at 20 µM | hit rate 0.47% among 330,000 | AID 485273; in the data active = inhibition above about 45%, passing the limit was not always enough
# SENP8 block-1: SENP8 (human) protease inhibition | Q96LD8 | recombinant SENP8, Nedd8 substrate fluorescence | inhibition, % at 20 µM | hit rate 0.64% among 360,000 | AID 602440; in the data active = inhibition mostly above about 40%, no sharp cut-off; inactive = mostly below about 27%
# Target sequence (Q96LD8 whole entry, looked up): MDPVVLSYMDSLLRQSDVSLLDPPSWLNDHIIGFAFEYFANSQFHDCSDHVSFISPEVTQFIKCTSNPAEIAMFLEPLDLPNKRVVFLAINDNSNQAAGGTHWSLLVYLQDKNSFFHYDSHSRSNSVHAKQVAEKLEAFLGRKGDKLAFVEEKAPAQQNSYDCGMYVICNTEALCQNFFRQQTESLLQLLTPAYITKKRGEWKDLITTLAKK
# SENP7 inh: blocks the human protease SENP7; Q9BQF6; hit rate 1.5% among 330,000; inhibition, % at 5 µM; recombinant SENP7, Z-RLRGG-aminoluciferin luminescence, 40 min;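 active = inhibition above about 50% at the single test dose, limit read from the data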;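 note: plate controls were DMSO with enzyme for no effect and no enzyme buffer wells for full effect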
# Target sequence (Q9BQF6 706-1050 limits assumed): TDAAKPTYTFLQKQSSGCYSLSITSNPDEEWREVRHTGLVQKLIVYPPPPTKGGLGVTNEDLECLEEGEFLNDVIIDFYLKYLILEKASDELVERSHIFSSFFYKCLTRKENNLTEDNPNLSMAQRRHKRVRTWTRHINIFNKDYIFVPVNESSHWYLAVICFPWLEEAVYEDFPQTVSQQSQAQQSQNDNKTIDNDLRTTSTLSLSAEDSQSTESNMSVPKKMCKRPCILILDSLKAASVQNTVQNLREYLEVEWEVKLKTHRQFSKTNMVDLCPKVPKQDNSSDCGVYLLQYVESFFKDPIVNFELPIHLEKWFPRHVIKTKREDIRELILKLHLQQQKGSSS
# SENP8 block-2: SENP8 protease inhibition; purified SENP8, Z-RLRGG-aminoluciferin cleavage, luminescence; inhibition, % at 10 µM; hit rate 1.2% among 330,000; AID 2540; in the data active = inhibition above about 50%
# SENP6 inh: blocks the human protease SENP6. Q9GZR1. Recombinant SENP6 catalytic domain, aminoluciferin luminescence. inhibition, % at 10 µM. hit rate 1.8% among 330,000;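 active = inhibition above about 50% at the single tested dose, limit read from the data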;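 note: plate controls were DMSO wells with enzyme for no effect and DMSO wells lacking enzyme for full effect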
# Apaf-1 inh conf2: Apaf-1 inhibition, single-dose confirmed. shares compounds with Apaf1 inhib. reconstituted apoptosome, caspase-3 DEVD-Rh110 fluorescence. inhibition, % at 20 µM. hit rate 25% among 1,800;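 active = mean inhibition of at least 40% at 20 µM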;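 note: plate controls were DMSO wells for no effect and DEVD-CHO caspase inhibitor control wells for full effect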
# Rh110 interf inh: counter-screen for Apaf-1 inhibitors: fluorescence interference; Rh110 fluorescence interference, quenched caspase reaction; shares compounds with Apaf1 inhib; AID 504615; activation (fluorescence interference), % at 20 µM; 1,800 tested, under 10 active;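 active = signal rise of 40% or more at 20 µM, treated as a fluorescence artifact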
# Fluor interf inh: Apaf-1 inhibitor counter-screen fluorescence artifact. shares compounds with Apaf1 inhib. fluorescence interference counterscreen, Apaf-1 assay format. IC50, µM. 460 tested, under 10 active. AID 588538; call rule not given here
# Active calls of the source: *; i = inactive; . = no result shown.
SMILES,Apaf1 inhib,UBC13 polyUb,SENP8 block-1,SENP7 inh,SENP8 block-2,SENP6 inh,Apaf-1 inh conf2,Rh110 interf inh,others
CC1(C)CC(=O)c2c(O)cc(OCc3ccc(Br)cc3)cc2O1,7,4,-2,3,-2,9,.,.,
CCOc1ccc(NS(=O)(=O)c2ccc(C(=O)N(CC)CC(=O)NCc3cccs3)cc2)cc1,61*,38,14,2,0,-2,29,-3,
CCOC(=O)CNC(=O)CSc1ncnc2c1cnn2-c1ccccc1,-6,9,-66,20,17,35,.,.,
CCCCNc1c(-c2ccc(OC)c(Sc3ccc(OC)cc3)c2)nc2cnccn12,43*,29,-463,3,-6,-23,22,7,
CC(C)N(Cc1cc2ccccc2[nH]c1=O)C(=O)C1CCCCC1,57*,2,-13,-10,-14,-12,65*,6,Fluor interf inh=>100
O=C(c1cc(Cl)cc(Cl)c1)N1CCC2CC1c1cc(N3CCCCC3)ccc12 (centres undefined),.,.,4,.,.,.,.,.,
COc1ccc(C(=O)C(=O)N2CCC(Cc3ccccc3)CC2)cc1OC,.,.,10,.,.,.,.,.,
CC(C)CCC(C)N=Cc1c(O)n(Cc2ccccc2)c(=O)c2ccccc12 (centres undefined),60*,-4,-94,42,23,21,56*,3,Fluor interf inh=>100
CSCCC(NC(=O)c1ccccc1Br)C(=O)N1CCN(C(C)=O)CC1 (centres undefined),48*,1,-4,-2,-1,-1,37,-1,
COc1ccc(N)c2c1OCCC2=O,87*,-26,29,4,-2,17,11,9,
NC1(C#Cc2ccc3c(=O)c4ccccc4sc3c2)CCCCC1,60*,37,-231,12,36,44,23,1,
COc1ccc(NC(=O)c2nc[nH]c2C(=O)N(C)CCO)cc1,.,.,15,.,.,.,.,.,
COc1ccc(S(=O)(=O)NC(=O)C2(C)CCN2C(=O)c2cccc(F)c2)cc1 (centres undefined),.,.,9,.,.,.,.,.,
COc1ccc(C(=O)NN/C(C)=C/C(=O)c2ccccc2)cc1,-6,1,11,8,3,-15,.,.,
CCCCC(=O)N(C)c1c(C)nc2ccc(C(=O)NCCN(C)C)cn12,.,.,-8,.,.,.,.,.,
COc1ccc(CCN(C)C(=O)c2cccc(S(=O)(=O)NCc3ccccc3)c2)cc1OC,57*,8,4,-10,-4,-2,38,5,
CCn1c(=O)c2cc(C(=O)N(C)c3cc(C)ccc3OC)sc2c2ccccc21,53*,-1,0,-2,-14,-20,26,7,
Cc1cc2cc(CNC(=O)c3ccc(S(=O)(=O)N4CCCCC4)cc3)ccc2n1C,53*,-12,-26,-4,12,2,17,1,
CCCCNC(=O)c1nc(C2CCN(S(=O)(=O)c3ccc(S(C)(=O)=O)cc3)CC2)oc1-c1ccccc1,.,.,14,.,.,.,.,.,
O=C1NC[C@H](CCCCN2CCN(CCC3CCCCC3)C(=O)C2=O)N(CC2CCCCC2)C1=O,.,.,13,.,.,.,.,.,
CC1(C)CC(=O)C/C(=N/Nc2nc3ccccc3s2)C1,4,-6,-250,6,4,-7,.,.,
Cc1ccc(Cl)cc1-c1cc(C(=O)NCc2ccc(C(F)(F)F)cc2)[nH]n1,.,.,22,.,.,.,.,.,
COCCNC(=O)C1(C)CCCN(CCOc2ccc(Cl)cc2)C1 (centres undefined),.,.,16,.,.,.,.,.,
Fc1ccc(-c2csc(-c3cccnc3)n2)cc1F,7,2,-3,-7,-1,-11,.,.,
O=C(NCCc1cccc(Cl)c1)c1cccc([N+](=O)[O-])c1,-1,5,12,7,-2,-2,.,.,
SMILES,Apaf1 inhib,UBC13 polyUb,SENP8 block-1,SENP7 inh,SENP8 block-2,SENP6 inh,Apaf-1 inh conf2,Rh110 interf inh,others
COc1ccc(Cc2c(-c3ccccc3)nc3ccc(Br)cn23)c(C)c1,.,.,-68,.,.,.,.,.,
COc1cc(/C=C2\C(=O)N(CCC#N)N=C2C)c(Br)cc1OC(C)C,79*,-1,46*,24,4,40,28,0,
O=C1Nc2ccc(S(=O)(=O)NCc3ccco3)c3cccc1c23,49*,-23,i,1,7,22,22,17,
CCN(CC(=O)Nc1ccc(NC(C)=O)cc1)C(=O)c1ccccc1Sc1ccccc1C#N,56*,35,11,2,2,-4,37,6,
CCC(=O)N1CCC(C)(C(=O)Nc2ccc(OC)c(OC)c2)C1 (centres undefined),.,.,15,.,.,.,.,.,
O=C(NC1CCCCC1)C(c1ccc(-c2ccccc2)cc1)n1c(=O)c(-c2ccco2)nc2ccccc21 (centres undefined),.,.,-462,.,.,.,.,.,
CC(=O)C1=C(O)C2(C)c3c(O)c(C)c(O)c(C(C)=O)c3OC2CC1=O (centres undefined),.,.,19,.,.,.,.,.,
COc1ccc(-c2cc(=O)[nH][nH]2)cc1OC,77*,-22,28,5,-5,13,13,-6,
CC(NC(=O)C1CCN(C(=O)c2cccs2)CC1)c1ccc(S(N)(=O)=O)cc1 (centres undefined),62*,34,11,-3,0,5,35,12,
CCc1ccc(S(=O)(=O)/N=C2\C=C(NS(=O)(=O)c3ccccc3)C(=O)c3ccccc32)cc1,57*,-72,70*,16,3,5,51*,2,Fluor interf inh=>100
COc1cccc2c1[C@@H]1CN(CCCCn3c(=O)[nH]c4c(sc5ncc(-c6ccccc6)nc54)c3=O)C[C@@H]1CO2,48*,30,9,-6,-2,-2,22,11,
O=C(NC1CC1)C1=C[C@H](c2ccc(C(F)(F)F)cc2)C[C@H](OCCCCO)O1,50*,-2,6,5,7,10,4,9,
O=c1cccccc1NCc1ccccc1,45*,-18,-4,4,6,-5,7,6,
CCOc1ccc(-c2nc[nH]c2[N+](=O)[O-])cc1,-1,7,0,6,0,-2,.,.,
O=C(COC(=O)COc1ccc(Br)cc1)NC1CCS(=O)(=O)C1 (centres undefined),.,.,5,.,.,.,.,.,
Cc1nn2c(-c3ccncc3)nnc2c2ccccc12,74*,-3,-2,8,-5,-6,86*,1,Fluor interf inh=>100
Cc1ccc(C(O)c2ncc(-c3ccccc3C(F)(F)F)[nH]2)cc1F (centres undefined),.,.,4,.,.,.,.,.,

# Compound activity: PubChem BioAssay, Sanford-Burnham Center for Chemical Genomics
